OXTR potentiate: potentiators of human oxytocin receptor; P30559; CHO-OTR cells, Fluo-8 calcium fluorescence, potentiator mode; 0% = oxytocin EC15, 100% = EC100; activation, % at 3 µM; 320,000 compounds, 0.061% hits; AID 2445;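 active = activation above that plate's cutoff, the mean activation of tested compounds plus 3 SD, cut at about 6.6% in these data, passing the limit was not always enough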;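 note: 100% uses oxytocin at 75 nM as the full agonist control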
Target sequence (P30559 whole entry, looked up): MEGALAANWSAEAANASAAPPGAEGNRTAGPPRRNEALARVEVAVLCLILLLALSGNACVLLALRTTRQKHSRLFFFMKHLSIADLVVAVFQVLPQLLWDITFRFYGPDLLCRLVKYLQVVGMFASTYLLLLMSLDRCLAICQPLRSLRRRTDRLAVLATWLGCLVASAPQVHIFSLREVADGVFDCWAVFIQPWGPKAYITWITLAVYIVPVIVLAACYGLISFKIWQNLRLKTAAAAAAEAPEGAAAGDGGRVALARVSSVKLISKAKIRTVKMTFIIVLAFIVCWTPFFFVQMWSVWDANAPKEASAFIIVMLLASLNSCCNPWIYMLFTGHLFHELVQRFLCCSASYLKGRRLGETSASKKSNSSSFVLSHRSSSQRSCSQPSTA
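Dosing: Single dose, 3.0 µM nominal final compound concentration | Material: Human OTR in CHO cells | Technique: Kinetic Fluo-8 calcium fluorescence | Benchmarks: EC15 oxytocin alone as 0%, 75 nM oxytocin as 100% | Probe or stimulus: Oxytocin at about EC15, sub-maximal agonist stimulus | Incubation: Compound 6 min at room temperature before oxytocin, 100 s read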
OXTR ag: agonists of human oxytocin receptor; P30559; CHO-OTR cells, Fluo-8 calcium fluorescence; normalized: DMSO 0%, oxytocin 100%; activation, % at 3 µM; 320,000 compounds, 0.32% hits; AID 2435;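 active = activation above the mean of all tested compounds plus 3 SD, cutoff set per screening run, cut at about 20% in these data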;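 note: peak over basal fluorescence ratio from a 100 s FLIPR kinetic read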
OX1R antag-1: blocks the human orexin 1 receptor | O43613 | OX1R-expressing cells, FRET antagonist read-out | inhibition, % at 6.6 µM | 330,000 compounds, 1.8% hits; in the data active = inhibition mostly above about 38%, no sharp cut-off; inactive = mostly below about 40%;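 note: 0% = agonist challenge alone and 100% = reference antagonist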
CHO parental Ca: counter-screen for OX1R antagonists: effect in parental CHO cells. parental CHO-K1, ATP-induced calcium, Fluo-8 fluorescence. inhibition, % at 5.6 µM. 330,000 compounds, 0.63% hits;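 active = inhibition above that plate's mean sample inhibition plus 3 SD, cut at about 26% in these data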;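 note: 0% = ATP-challenged DMSO wells and 100% = DMSO wells without ATP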
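Assay system: untransfected parental CHO cell line. Also added: ATP agonist challenge. Dosing: one dose, 5.6 µM nominal. Measured by: Fluo-8 fluorescence. Read-out: % inhibition. Benchmarks: ATP wells versus no-ATP DMSO wells. Repeats: no replicates.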
OX1R antag-2: blocks the human orexin 1 receptor. AID 434989. inhibition, % at 5 µM. CHO/OX1R cells, Fluo-8 calcium fluorescence, orexin A. O43613. 330,000 compounds, 0.43% hits;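 active = inhibition above its plate's threshold, mean inhibition of all tested compounds on the plate plus 3 SD, cut at about 37% in these data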;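 note: 0% = orexin A challenge wells and 100% = SB-334867-A antagonist wells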
V1R ag counter: V1a receptor agonism, counter-screen for OXTR agonists; 320,000 compounds, 0.25% hits; P37288; AID 2797; CHO-V1R cells, Fluo-8 calcium fluorescence, agonist mode; 0% DMSO, 100% 3 nM vasopressin; activation, % at 3 µM;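 active = activation above the mean activation of all tested compounds plus 3 SD, per screening run, cut at about 20% in these data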;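 note: signal is peak over basal fluorescence ratio across a 100 second FLIPR read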
* = called active by the depositor; . = not tested or not shown. An excerpt weighted towards active compounds, which were near 2.7% of everything screened.

SMILES	OXTR potentiate	OXTR ag	OX1R antag-1	CHO parental Ca	OX1R antag-2	V1R ag counter
CC(=O)Nc1ccc(Nc2c([N+](=O)[O-])c(=O)n(-c3ccccc3)c3ccccc23)cc1	-17.4	4.3	6.1	-8.9	-10.2	1.0
Cc1oc2c(c1C(=O)NCc1cccnc1)C(=O)c1ccccc1C2=O	-2.1	-0.4	45.6*	-7.6	-31.7	-0.5
CCn1c(SCC(=O)Nc2nc3ccc(C)cc3s2)nc2c(c1=O)SC(C)C2 (stereo unspecified)	-19.2	1.1	81.1*	44.6*	59.4*	4.2
O=C(Cn1cnc2c(OCc3ccccc3)ncnc21)NCCc1c[nH]c2ccccc12	-6.6	4.5	11.6	-7.8	2.7	4.0
Cc1ccc(NC(=O)C2CC2C)c(Cl)c1 (stereo unspecified)	2.9	-2.9	-2.6	7.4	-6.1	-1.0
CCOC(=O)c1c(-c2ccccc2)csc1NC(=O)CCN1C(=O)c2ccccc2C1=O	-6.4	-2.0	9.0	-23.0	-8.9	-1.4
O=C(C#Cc1ccccc1)Nc1cccc(F)c1	-6.9	-2.1	13.5	-6.4	-16.4	-0.7
Cc1cc(=O)[nH]c(SCC(=O)Nc2ccc(N3CCCCC3)cc2)n1	2.3	1.6	9.5	43.1*	37.0	1.4
COc1cc2c(cc1OC)C(c1cccs1)N(C(=O)c1cccc(S(=O)(=O)N(C)C)c1)CC2 (stereo unspecified)	-15.4	-2.1	14.7	-20.5	-34.7	-0.4
Cc1cccc(N(CC(=O)NCCSCc2ccco2)S(=O)(=O)c2ccccc2)c1	-18.9	-1.8	58.5	-11.0	32.1	0.7
CC1=CC(C)(C)N(S(=O)(=O)c2ccc(C)cc2)c2cc(C)ccc21	-8.4	-0.7	17.6	48.8*	1.3	-0.1
O=C(CN1C(=O)C(=O)c2ccccc21)OCN1C(=O)c2ccccc2C1=O	-9.2	1.0	44.4*	-8.4	-10.4	0.6
Cc1c(C(c2ccc(N(C)C)cc2)c2c(C)n(C)n(-c3ccccc3)c2=O)c(=O)n(-c2ccccc2)n1C	2.9	-0.1	70.7*	-5.0	-12.1	-0.4
Cc1cc(N)ccc1NC(=O)CN1CCCC1	-11.2	0.8	1.1	-1.6	-9.8	0.3
COc1ccc(-c2cc(CCC(=O)N3CCN(c4cc(C)ccc4C)CC3)on2)cc1	.	.	9.1	-11.8	-9.9	.
Cc1ccccc1N1C(=O)c2cccc3cccc(c23)C1=O	12.4	-1.6	19.9	-16.0	-13.2	-0.7
CN(C)c1ccc(/C=C(/C#N)C(=O)NCc2ccccc2)o1	-11.0	20.1*	45.6	13.9	8.8	22.5*
CN(C)CCN(C(=O)C1CCN(S(=O)(=O)c2cccs2)CC1)c1nc2c(F)cccc2s1	-14.2	1.1	2.0	-10.4	-12.7	-1.4
Cc1cc(C(C)(C)C)oc1C(=O)N(CC(=O)NC1CCCC1)c1ccc(F)cc1	-8.2	0.5	54.5*	-8.8	0.4	4.5
Cc1ccc(NC(=O)c2cc(-c3ccco3)on2)cc1C	-5.7	-0.7	14.5	-9.0	-10.1	-0.5
O=C(Nc1ccc2ncccc2c1)Nc1ccc2ncccc2c1	0.2	4.5	76.0*	-14.3	-4.5	6.8
CN1C(=O)NC(c2ccccc2[N+](=O)[O-])C2=C1CCCC2=O (stereo unspecified)	-12.1	10.5	21.9	9.8	0.1	5.7
Cc1ccc(S(=O)(=O)O/N=C2\CCCc3ccccc32)cc1	-7.9	0.3	19.8	-2.2	-19.7	-0.2
CCN1CCN(c2ccc(S(=O)(=O)N3CCCCC3)cc2NC(=O)Cc2ccc(Cl)c(Cl)c2)CC1	-18.4	86.3*	19.1	73.8*	45.5	48.9*
O=C1CC2(CCN(C(=O)c3ccc(F)c(F)c3)CC2)Oc2ccccc21	-5.2	0.9	7.6	-12.8	-16.7	1.6
SMILES	OXTR potentiate	OXTR ag	OX1R antag-1	CHO parental Ca	OX1R antag-2	V1R ag counter
O=C(CSc1nnnn1-c1ccccc1)NCCCN1CCCC1=O	-0.9	0.8	6.0	-3.5	-5.6	0.5
O=S(=O)(Nc1cccnc1)c1ccc(C2CCCCC2)cc1	-19.0	18.5	59.2	34.7*	42.1*	13.9
O=C(NCCc1ccccc1)c1ccc2c(=O)[nH]c3c(C(=O)NCC4CCCO4)sc(=S)n3c2c1 (stereo unspecified)	-13.1	-1.2	51.6*	-6.2	-4.1	-0.8
Cc1cccn2c(=O)c3cc(C(=O)NCC4CCCO4)c(=N)n(CC4CCCO4)c3nc12 (stereo unspecified)	-1.0	0.0	62.5*	-15.7	-21.0	0.3
CCOC(=O)c1cc(=O)c2c([N+](=O)[O-])ccc(OC)c2o1	-2.8	0.1	69.8*	-6.9	12.2	-0.2
CC(C)(C)OC(=O)C[C@@H]1C/C=C\C[C@H](CC(=O)NCCO)C(=O)N2CCC[C@H]2COC1=O	-2.0	1.8	6.8	8.0	3.0	0.3
